Tests used:
Format in all cases: functional
[1] = test system: Bacillus cereus; assay: Antimicrobial activity against Bacillus cereus ATCC 11778 assessed as growth inhibition rate at 1.2 mg/l after 72 hr by spectrophotometry; conditions: ATCC 11778, 72 h, read-out: GI
How it was run: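 Pure volatile compounds (>95% purity; 2,4-heptadienal 90%) identified in the leaf extract were tested against B. cereus ATCC 11778 in nutrient broth at 30 °C. The inoculum was grown 24 h, then subcultured (0.1 mL into 9.9 mL) for 18 h. Optical density was read in a Bioscreen C every 24 h for 72 h against a 10% Tween 80 control.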

[2] = test system: Staphylococcus aureus; assay: Antimicrobial activity against Staphylococcus aureus ATCC 25923 assessed as growth inhibition rate at 1.2 mg/l after 72 hr by spectrophotometry; conditions: ATCC 25923, 72 h, read-out: GI
How it was run: (§1)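 Authentic volatiles (>95% purity; 2,4-heptadienal 90%) tested against 18 h subcultures. Growth media: E. coli O157:H7 and S. aureus in tryptic soy broth at 37 °C; L. monocytogenes in tryptic soy broth at 30 °C; V. parahaemolyticus in tryptic soy broth + 3% NaCl at 37 °C; S. typhimurium in nutrient broth at 30 °C. Bioscreen C OD every 24 h for 72 h versus 10% Tween 80 control.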

[3] = test system: Vibrio parahaemolyticus; assay: Antimicrobial activity against Vibrio parahaemolyticus ATCC 33844 assessed as growth inhibition rate at 1.2 mg/l after 72 hr by spectrophotometry; conditions: ATCC 33844, 72 h, read-out: GI; how it was run: as §1
[4] = test system: Listeria monocytogenes; assay: Antimicrobial activity against Listeria monocytogenes ATCC 19111 assessed as growth inhibition rate at 1.2 mg/l after 72 hr by spectrophotometry; conditions: ATCC 19111, 72 h, read-out: GI; how it was run: as §1
[5] = test system: Escherichia coli; assay: Antimicrobial activity against Escherichia coli O157:H7 ATCC 43894 assessed as growth inhibition rate at 1.2 mg/l after 72 hr by spectrophotometry; conditions: O157:H7 ATCC 43894, 72 h, read-out: GI
[6] = test system: Salmonella typhimurium; assay: Antimicrobial activity against Salmonella enterica subsp. enterica serovar Typhimurium ATCC 14028 assessed as growth inhibition rate at 1.2 mg/l after 72 hr by spectrophotometry; conditions: ATCC 14028, 72 h, read-out: GI; how it was run: as §1
[7] = test system: Listeria monocytogenes; assay: Antimicrobial activity against Listeria monocytogenes ATCC 19111 assessed as growth inhibition rate at 11.64 mg/l after 72 hr by spectrophotometry; conditions: ATCC 19111, 72 h, read-out: GI
How it was run: (§2)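 L. monocytogenes was grown at 30 °C in tryptic soy broth, subcultured for 18 h, and exposed to pure volatile compounds (>95% purity). Growth was followed by Bioscreen C optical density every 24 h for 72 h against a 10% Tween 80 control.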

[8] = test system: Vibrio parahaemolyticus; assay: Antimicrobial activity against Vibrio parahaemolyticus ATCC 33844 assessed as growth inhibition rate at 11.64 mg/l after 72 hr by spectrophotometry; conditions: ATCC 33844, 72 h, read-out: GI
[9] = test system: Salmonella typhimurium; assay: Antimicrobial activity against Salmonella enterica subsp. enterica serovar Typhimurium ATCC 14028 assessed as growth inhibition rate at 11.64 mg/l after 72 hr by spectrophotometry; conditions: ATCC 14028, 72 h, read-out: GI
How it was run: (§3)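 Salmonella Typhimurium ATCC 14028 grown in nutrient broth at 30 °C, precultured 24 h, then subcultured 1:100 for 18 h before testing. Single volatile compounds (>95% pure) were added. OD was read every 24 h over 72 h in a Bioscreen C, with 10% Tween 80 as the comparison control.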

[10] = test system: Escherichia coli; assay: Antimicrobial activity against Escherichia coli O157:H7 ATCC 43894 assessed as growth inhibition rate at 11.64 mg/l after 72 hr by spectrophotometry; conditions: O157:H7 ATCC 43894, 72 h, read-out: GI
[11] = test system: Staphylococcus aureus; assay: Antimicrobial activity against Staphylococcus aureus ATCC 25923 assessed as growth inhibition rate at 11.64 mg/l after 72 hr by spectrophotometry; conditions: ATCC 25923, 72 h, read-out: GI
[12] = test system: Bacillus cereus; assay: Antimicrobial activity against Bacillus cereus ATCC 11778 assessed as growth inhibition rate at 11.64 mg/l after 72 hr by spectrophotometry; conditions: ATCC 11778, 72 h, read-out: GI
How it was run: (§4)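 Pure volatile compounds (purity >95%; one at 90%) were tested against B. cereus ATCC 11778. The strain was grown at 30 °C in nutrient broth for 24 h, then subcultured for 18 h. Optical density was read in a Bioscreen C every 24 h for 72 h, with 10% Tween 80 as the control.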

[13] = test system: Listeria monocytogenes; assay: Antimicrobial activity against Listeria monocytogenes ATCC 19111 assessed as growth inhibition rate at 143.24 mg/l after 72 hr by spectrophotometry; conditions: ATCC 19111, 72 h, read-out: GI; how it was run: as §2
[14] = test system: Vibrio parahaemolyticus; assay: Antimicrobial activity against Vibrio parahaemolyticus ATCC 33844 assessed as growth inhibition rate at 143.24 mg/l after 72 hr by spectrophotometry; conditions: ATCC 33844, 72 h, read-out: GI
[15] = test system: Salmonella typhimurium; assay: Antimicrobial activity against Salmonella enterica subsp. enterica serovar Typhimurium ATCC 14028 assessed as growth inhibition rate at 143.24 mg/l after 72 hr by spectrophotometry; conditions: ATCC 14028, 72 h, read-out: GI; how it was run: as §3
[16] = test system: Escherichia coli; assay: Antimicrobial activity against Escherichia coli O157:H7 ATCC 43894 assessed as growth inhibition rate at 143.24 mg/l after 72 hr by spectrophotometry; conditions: O157:H7 ATCC 43894, 72 h, read-out: GI
[17] = test system: Staphylococcus aureus; assay: Antimicrobial activity against Staphylococcus aureus ATCC 25923 assessed as growth inhibition rate at 143.24 mg/l after 72 hr by spectrophotometry; conditions: ATCC 25923, 72 h, read-out: GI
[18] = test system: Bacillus cereus; assay: Antimicrobial activity against Bacillus cereus ATCC 11778 assessed as growth inhibition rate at 143.24 mg/l after 72 hr by spectrophotometry; conditions: ATCC 11778, 72 h, read-out: GI; how it was run: as §4

**Q.** Which inhibition of growth at 1.2 µg/mL [1] does the source give for `CC=O` here?
**A.** Its inhibition of growth at 1.2 µg/mL is 1.2%.

**Q.** What about the inhibition of growth at 1.2 µg/mL [2] of the same compound?
**A.** The inhibition of growth at 1.2 µg/mL was 2.8%.

**Q.** And the inhibition of growth at 1.2 µg/mL [3]?
**A.** Its inhibition of growth at 1.2 µg/mL is 11.1%.

**Q.** What about the inhibition of growth at 1.2 µg/mL [4] of the same compound?
**A.** Its inhibition of growth at 1.2 µg/mL is 10%.

**Q.** What about the inhibition of growth at 1.2 µg/mL [5] of the same compound?
**A.** Its inhibition of growth at 1.2 µg/mL is 5.3%.

**Q.** And the inhibition of growth at 1.2 µg/mL [6]?
**A.** Its inhibition of growth at 1.2 µg/mL is 15.4%.

**Q.** How did the inhibition of growth at 11.64 µg/mL [7] turn out when `CC1=C[C@@H]2C(=C(C)CC[C@H]2C(C)C)CC1` was run?
**A.** The inhibition of growth at 11.64 µg/mL was 15.7%.

**Q.** And the inhibition of growth at 11.64 µg/mL [8]?
**A.** The inhibition of growth at 11.64 µg/mL was 32.5%.

**Q.** What about the inhibition of growth at 11.64 µg/mL [9] of the same compound?
**A.** The inhibition of growth at 11.64 µg/mL was 4.3%.

**Q.** And the inhibition of growth at 11.64 µg/mL [10]?
**A.** The inhibition of growth at 11.64 µg/mL was 9.5%.

**Q.** What about the inhibition of growth at 11.64 µg/mL [11] of the same compound?
**A.** The inhibition of growth at 11.64 µg/mL was 26.3%.

**Q.** What about the inhibition of growth at 11.64 µg/mL [12] of the same compound?
**A.** Its inhibition of growth at 11.64 µg/mL is 20.3%.

**Q.** How did the inhibition of growth at 143.24 µg/mL [13] turn out when `C=C1CC[C@@H]2[C@H]([C@@H]3[C@H](C)CC[C@@H]13)C2(C)C` [(-)-AROMADENDRENE II] was run?
**A.** Its inhibition of growth at 143.24 µg/mL is 28%.

**Q.** What about the inhibition of growth at 143.24 µg/mL [14] of the same compound?
**A.** The inhibition of growth at 143.24 µg/mL was 45.6%.

**Q.** What about the inhibition of growth at 143.24 µg/mL [15] of the same compound?
**A.** The inhibition of growth at 143.24 µg/mL was 36.4%.

**Q.** And the inhibition of growth at 143.24 µg/mL [16]?
**A.** Its inhibition of growth at 143.24 µg/mL is 24.2%.

**Q.** And the inhibition of growth at 143.24 µg/mL [17]?
**A.** The inhibition of growth at 143.24 µg/mL was 61.5%.

**Q.** What about the inhibition of growth at 143.24 µg/mL [18] of the same compound?
**A.** Its inhibition of growth at 143.24 µg/mL is 72.3%.

Reference: ChEMBL document CHEMBL3046951, “Volatile constituents from the leaves of Callicarpa japonica Thunb. and their antibacterial activities” (2004)
